For assay [1], the system named is Rattus norvegicus. The experiment in a line: Compound was tested for oral salidiuretic activity (control/drug treatment value) in rats expressed as urinary output. at a dose of 128 mg/kg; 8.42/10.18. Format: functional, Urine.
The subject of assay [2] is Rattus norvegicus. Description: Compound was tested for oral salidiuretic activity (control/drug treatment value) in rats expressed in Na+, mequiv/6 hr at a dose of 128 mg/kg; 0.186/0.853. Format: functional, Urine.
For assay [3], the target named is Beta-1 adrenergic receptor (Homo sapiens) (UniProt P08588). The conditions noted are these: Canis lupus familiaris.
Beta-1 adrenergic receptor (Homo sapiens), sequence (P08588 whole entry, looked up): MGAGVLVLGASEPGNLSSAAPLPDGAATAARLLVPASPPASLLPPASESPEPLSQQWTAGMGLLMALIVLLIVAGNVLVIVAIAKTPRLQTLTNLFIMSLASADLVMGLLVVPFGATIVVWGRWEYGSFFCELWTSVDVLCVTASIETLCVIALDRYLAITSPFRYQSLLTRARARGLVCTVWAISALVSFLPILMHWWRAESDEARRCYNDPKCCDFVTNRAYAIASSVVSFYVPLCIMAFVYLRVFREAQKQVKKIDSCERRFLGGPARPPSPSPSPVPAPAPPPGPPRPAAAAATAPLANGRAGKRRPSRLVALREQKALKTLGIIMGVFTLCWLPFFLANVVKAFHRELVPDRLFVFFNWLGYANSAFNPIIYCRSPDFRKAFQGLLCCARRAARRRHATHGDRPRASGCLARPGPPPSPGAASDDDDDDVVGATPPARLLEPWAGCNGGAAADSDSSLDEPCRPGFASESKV
Assay [4] addresses Beta-2 adrenergic receptor (Canis lupus familiaris) (UniProt P54833).
Assay [5] deals with Rattus norvegicus. The experiment in a line: Compound was tested for oral salidiuretic activity (control/drug treatment value) in rats expressed as urinary output. at a dose of 32 mg/kg; 10.33/10.08. Format: functional, Urine.
The subject of assay [6] is Rattus norvegicus. The experiment in a line: Compound was tested for oral salidiuretic activity (control/drug treatment value) in rats expressed in Na+, mequiv/6 hr at a dose of 32 mg/kg; 0.140/0.417. Format: functional, Urine.
Assay [7] has as its system Rattus norvegicus. Description: Compound was tested for oral salidiuretic activity (control/drug treatment value) in rats expressed as urinary output. at a dose of 128 mg/kg; 7.67/6.97. Format: functional, Urine.
For assay [8], the system named is Rattus norvegicus. The experiment in a line: Compound was tested for oral salidiuretic activity (control/drug treatment value) in rats expressed in Na+, mequiv/6 hr at a dose of 128 mg/kg; 0.310/0.148. Format: functional, Urine.
Assay [9] relates to Rattus norvegicus. Description: Compound was tested for oral salidiuretic activity (control/drug treatment value) in rats expressed as urinary output. at a dose of 16 mg/kg; 7.33/9.75. Format: functional, Urine.
For assay [10], the system named is Rattus norvegicus. Description: Compound was tested for oral salidiuretic activity (control/drug treatment value) in rats expressed as urinary output. at a dose of 32 mg/kg; 7.33/9.17. Format: functional, Urine.
Assay [11] has as its system Rattus norvegicus. The experiment in a line: Compound was tested for oral salidiuretic activity (control/drug treatment value) in rats expressed as urinary output. at a dose of 64 mg/kg; 7.33/10. Format: functional, Urine.
The subject of assay [12] is Rattus norvegicus. The experiment in a line: Compound was tested for oral salidiuretic activity (control/drug treatment value) in rats expressed in Na+, mequiv/6 h at a dose of 128 mg/kg; 0.205/0.712. Format: functional, Urine.
For assay [13], the system named is Rattus norvegicus. The experiment in a line: Compound was tested for oral salidiuretic activity (control/drug treatment value) in rats expressed in Na+, mequiv/6 hr at a dose of 32 mg/kg; 0.205/0.358. Format: functional, Urine.
The test system of assay [14] is Rattus norvegicus. Description: Compound was tested for oral salidiuretic activity (control/drug treatment value) in rats expressed in Na+, mequiv/6 h at a dose of 64 mg/kg; 0.205/0.514. Format: functional, Urine.
Assay [15] deals with Rattus norvegicus. The experiment in a line: Compound was tested for oral salidiuretic activity (control/drug treatment value) in rats expressed as urinary output. at a dose of 128 mg/kg; 7.33/11.50. Format: functional, Urine.
Assay [16] deals with Rattus norvegicus. Description: Compound was tested for oral salidiuretic activity (control/drug treatment value) in rats expressed in Na+, mequiv/6 hr at a dose of 16 mg/kg; 0.205/0.350. Format: functional, Urine.
Assay [17] addresses Beta-1 adrenergic receptor (Homo sapiens) (UniProt P08588). The experiment in a line: Compound was tested for beta-1 adrenergic receptor blocking activity in dogs. The conditions noted are these: Canis lupus familiaris; target entry is the homologue from another species.
Assay [18] deals with Rattus norvegicus. Description: Compound was tested for oral salidiuretic activity (control/drug treatment value) in rats expressed as urinary output. at a dose of 16 mg/kg; 6.42/9. Format: functional, Urine.
In assay [19] the test system is Rattus norvegicus. The experiment in a line: Compound was tested for oral salidiuretic activity (control/drug treatment value) in rats expressed as urinary output. at a dose of 32 mg/kg; 6.42/9.83. Format: functional, Urine.
The subject of assay [20] is Rattus norvegicus. Description: Compound was tested for oral salidiuretic activity (control/drug treatment value) in rats expressed as urinary output. at a dose of 32 mg/kg at 0-2h; 7.42/9.64. Format: functional, Urine.
Assay [21] relates to Rattus norvegicus. Description: Compound was tested for oral salidiuretic activity (control/drug treatment value) in rats expressed as urinary output. at a dose of 32 mg/kg at 0-4 h; 9.02/11.67. Format: functional, Urine.
In assay [22] the test system is Rattus norvegicus. The experiment in a line: Compound was tested for oral salidiuretic activity (control/drug treatment value) in rats expressed as urinary output. at a dose of 32 mg/kg at 0-6 h; 9.99/13.01. Format: functional, Urine.
Assay [23] concerns Rattus norvegicus. The experiment in a line: Compound was tested for oral salidiuretic activity (control/drug treatment value) in rats expressed as urinary output. at a dose of 64 mg/kg; 6.42/11.25. Format: functional, Urine.
Assay [24] concerns Rattus norvegicus. Description: Compound was tested for oral salidiuretic activity (control/drug treatment value) in rats expressed in Na+, mequiv/6 hr at a dose of 128 mg/kg;. 207/1.364. Format: functional, Urine.
In assay [25] the test system is Rattus norvegicus. Description: Compound was tested for oral salidiuretic activity (control/drug treatment value) in rats expressed as urinary output. at a dose of 128 mg/kg; 6.42/15.08. Format: functional, Urine.
For assay [26], the system named is Rattus norvegicus. Description: Compound was tested for oral salidiuretic activity (control/drug treatment value) in rats expressed in Na+, mequiv/6 hr at a dose of 32 mg/kg; 0.207/0.626. Format: functional, Urine.
Assay [27] concerns Rattus norvegicus. Description: Compound was tested for oral salidiuretic activity (control/drug treatment value) in rats expressed in Na+, mequiv/6 hr at a dose of 32 mg/kg; 0.259/0.680. Format: functional, Urine.
For assay [28], the system named is Rattus norvegicus. Description: Compound was tested for oral salidiuretic activity (control/drug treatment value) in rats expressed in Na+, mequiv/6 hr at a dose of 64 mg/kg; 0.207/0.766. Format: functional, Urine.
Assay [29] concerns Rattus norvegicus. The experiment in a line: Compound was tested for oral salidiuretic activity (control/drug treatment value) in rats expressed in Na+, mequiv/6 hr at a dose of 16 mg/kg; 0.207/0.554. Format: functional, Urine.
Assay [30] deals with Beta-2 adrenergic receptor (Canis lupus familiaris) (UniProt P54833). The experiment in a line: The compound was tested for beta-2 adrenergic receptor blocking activity in dogs. The method, boiled down: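 In two dogs, drugs were injected via a cannulated saphenous vein, with increasing doses given every 30 min and each animal used once per substance. Isoproterenol-induced changes in diastolic arterial pressure after each dose were compared with isoproterenol control responses to calculate percent blockade. ID50 (50% inhibition) was estimated from the dose-response curve.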
Beta-2 adrenergic receptor (Canis lupus familiaris), sequence (P54833 whole entry, looked up): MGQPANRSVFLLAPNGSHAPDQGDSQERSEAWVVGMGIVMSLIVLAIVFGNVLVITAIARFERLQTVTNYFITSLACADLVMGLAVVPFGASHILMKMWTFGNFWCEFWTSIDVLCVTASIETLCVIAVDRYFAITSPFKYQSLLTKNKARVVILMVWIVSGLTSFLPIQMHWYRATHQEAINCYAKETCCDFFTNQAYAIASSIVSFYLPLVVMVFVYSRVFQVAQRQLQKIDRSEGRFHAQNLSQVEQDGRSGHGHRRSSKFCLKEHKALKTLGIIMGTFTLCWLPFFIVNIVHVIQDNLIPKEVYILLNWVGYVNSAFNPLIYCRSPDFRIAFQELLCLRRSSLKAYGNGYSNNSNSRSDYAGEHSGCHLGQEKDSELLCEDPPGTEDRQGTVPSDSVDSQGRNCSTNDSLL

In assay [31] the target is Beta-1 adrenergic receptor (Homo sapiens) (UniProt P08588). The experiment in a line: Compound was tested for beta-1 adrenergic receptor blocking activity in conscious rats after 1 hr. Conditions: Rattus norvegicus; target entry is the homologue from another species.
Assay [32] shares this target. Description: Compound was tested for beta-1 adrenergic receptor blocking activity in conscious rats after 5 hr. The conditions noted are these: Rattus norvegicus; target entry is the homologue from another species.
For assay [33], the target named is Beta-2 adrenergic receptor (Rattus norvegicus) (UniProt P10608). Description: The compound was tested for beta-2 adrenergic receptor blocking activity in conscious rats after 1 hr.
Beta-2 adrenergic receptor (Rattus norvegicus), sequence (P10608 whole entry, looked up): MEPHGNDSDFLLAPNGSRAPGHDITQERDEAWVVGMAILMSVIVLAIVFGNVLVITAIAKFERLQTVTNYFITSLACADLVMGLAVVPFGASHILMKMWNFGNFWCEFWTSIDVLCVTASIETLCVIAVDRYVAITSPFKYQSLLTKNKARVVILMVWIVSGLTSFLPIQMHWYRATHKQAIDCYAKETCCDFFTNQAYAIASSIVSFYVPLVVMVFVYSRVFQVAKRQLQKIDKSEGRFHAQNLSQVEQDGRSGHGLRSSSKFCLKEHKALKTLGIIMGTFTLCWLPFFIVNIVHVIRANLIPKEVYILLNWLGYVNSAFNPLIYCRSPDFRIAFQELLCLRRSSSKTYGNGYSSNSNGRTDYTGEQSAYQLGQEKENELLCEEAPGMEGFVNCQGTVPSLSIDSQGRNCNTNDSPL
Assay [34] relates to Rattus norvegicus. The experiment in a line: Compound was tested for oral salidiuretic activity (control/drug treatment value) in rats expressed as urinary output. at a dose of 32 mg/kg; 7.87/8.10. Format: functional, Urine.
For assay [35], the system named is Rattus norvegicus. Description: Compound was tested for oral salidiuretic activity (control/drug treatment value) in rats expressed in Na+, mequiv/6 hr at a dose of 32 mg/kg; 0.177/0.305. Format: functional, Urine.
Assay [36] concerns Rattus norvegicus. The experiment in a line: Compound was tested for oral salidiuretic activity (control/drug treatment value) in rats expressed as urinary output. at a dose of 64 mg/kg; 10.33/9.33. Format: functional, Urine.
For assay [37], the system named is Rattus norvegicus. The experiment in a line: Compound was tested for oral salidiuretic activity (control/drug treatment value) in rats expressed in Na+, mequiv/6 hr at a dose of 64 mg/kg; 0.140/0.355. Format: functional, Urine.
For assay [38], the system named is Rattus norvegicus. Description: Compound was tested for oral salidiuretic activity (control/drug treatment value) in rats expressed as urinary output. at a dose of 128 mg/kg; 8.72/8.02. Format: functional, Urine.
Assay [39] concerns Rattus norvegicus. The experiment in a line: Compound was tested for oral salidiuretic activity (control/drug treatment value) in rats expressed in Na+, mequiv/6 hr at a dose of 128 mg/kg; 0.163/0.133. Format: functional, Urine.

A value given as a limit tells only on which side of the number the result lay.

Experimental findings from ChEMBL document CHEMBL1123539, “[p-[(Thienylcarbonyl)amino]phenoxy]propanolamines derivatives as diuretic and beta-adrenergic receptor blocking agents” (1986) are described below.

As to `CCOC(=O)c1cc(NC(=O)c2ccsc2)ccc1OCC(O)CNC(C)(C)C` (stereo unspecified), the Activity worked out at 8.42 mL in the assay on Rattus norvegicus [1] and 0.186 in the assay with Rattus norvegicus [2]. The ID50 was 0.06 mg/kg in [3] and greater than 1 mg/kg in assay [4].
Take `CC(C)NCC(O)COc1ccc(NC(=O)c2cccs2)cc1Cl` (stereo unspecified): the Activity in the assay with Rattus norvegicus [5] turned out to be 10.33 mL; in the assay on Rattus norvegicus [6], 0.14. For the same compound, the figures for the ID50 in [3] and in assay [4] were 0.17 mg/kg and greater than 1 mg/kg, respectively.
Consider `CC(C)(C)NCC(O)COc1ccc(NC(=O)c2cccs2)cc1C(N)=O` (stereo unspecified), for which the figures for the Activity in the assay on Rattus norvegicus [7] and in the assay with Rattus norvegicus [8] were 7.67 mL and 0.301, respectively. The results for the ID50 in assay [3] and in [4] were 0.12 mg/kg and greater than 1 mg/kg, respectively.
Regarding `CCOC(=O)c1cc(NC(=O)c2cccs2)ccc1OCC(O)CNC(C)C` (stereo unspecified), the Activity in the assay with Rattus norvegicus [9] stood at 7.33 mL; in the assay on Rattus norvegicus [10], 7.33 mL; with Rattus norvegicus [11], 7.33 mL; with Rattus norvegicus [12], 0.205; in the assay with Rattus norvegicus [13] it was 0.205; in the assay on Rattus norvegicus [14], 0.205. The values for the Activity in the assay on Rattus norvegicus [15] and with Rattus norvegicus [16] were 7.33 mL and 0.205, respectively. The ID50 in [3] was 0.3 mg/kg; in assay [4], 0.45 mg/kg.
Turning to `CCOC(=O)c1cc(NC(=O)c2cccs2)ccc1OCC(O)CNC(C)(C)C` (stereo unspecified) [TIENOXOLOL], the ID50 was 0.065 mg/kg in assay [17] and greater than 1 mg/kg in assay [30]. For the same compound, the treated urinary output in the assay on Rattus norvegicus [18] amounted to 9 mL; in the assay on Rattus norvegicus [19], 9.83 mL; in the assay on Rattus norvegicus [23] it was 11.2 mL. The Activity with Rattus norvegicus [20] is 7.42 mL; with Rattus norvegicus [21], 9.02 mL; in the assay on Rattus norvegicus [22], 9.99 mL; in the assay on Rattus norvegicus [24], 0.207; with Rattus norvegicus [25], 6.42 mL; in the assay with Rattus norvegicus [26], 0.207. Further, the Activity with Rattus norvegicus [27] came to 0.259; in the assay on Rattus norvegicus [28], 0.207; in the assay on Rattus norvegicus [29], 0.207. For the same compound, the ED50 in assay [31] was found to be 0.00176 mg/kg; in assay [32], 0.00179 mg/kg; in assay [33], 0.00133 mg/kg.
For `CC(=O)c1cc(NC(=O)c2cccs2)ccc1OCC(O)CNC(C)(C)C` (stereo unspecified), the Activity in the assay on Rattus norvegicus [34] came out at 7.87 mL; in the assay on Rattus norvegicus [35] it was 0.177. For the same compound, the values for the ID50 in [3] and in assay [4] were 0.022 mg/kg and greater than 1 mg/kg, respectively.
In the case of `CC(C)(C)NCC(O)COc1ccc(NC(=O)c2cccs2)cc1Cl` (stereo unspecified), the Activity in the assay on Rattus norvegicus [36] amounted to 10.33 mL; in the assay with Rattus norvegicus [37], 0.14. In addition, the values for the ID50 in [3] and in assay [4] were 0.014 mg/kg and 0.4 mg/kg, respectively.
For `CCOC(=O)c1cc(NC(=O)Cc2ccsc2)ccc1OCC(O)CNC(C)C` (stereo unspecified), the Activity is 8.72 mL in the assay on Rattus norvegicus [38] and 0.163 in the assay on Rattus norvegicus [39]. The values for the ID50 in assay [3] and in assay [4] were 0.02 mg/kg and greater than 1 mg/kg, respectively.
